Reference: ChEMBL document CHEMBL3861960, “Leoligin, the Major Lignan from Edelweiss (Leontopodium nivale subsp. alpinum), Promotes Cholesterol Efflux from THP-1 Macrophages” (J Nat Prod, 2016)
The source made the active and inactive calls. The calls are words filed in the database; no cut-off is given here.

Columns and labels:
[1] = Cytotoxicity against human THP1 cells assessed as decrease in cell viability at 1 to 20 uM after 24 hrs by resazurin assay; format: toxicity, cell-based; details: thp-1, 24 h
In short: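 THP-1 cells kept in RPMI-1640 with 10% heat-inactivated FBS, penicillin/streptomycin and 2 mM L-glutamine, then differentiated to macrophages with 200 nM PMA for 72 h. Exposed to compound for 24 h. Viability read by resazurin conversion as fluorescence (ex 535 nm, em 580 nm). Digitonin 50 μg/mL served as cytotoxic control. Mean ± SD of four independent experiments; one-way ANOVA with Bonferroni test against DMSO.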

THP-1 [2] = assay: Induction of apo-A1-mediated cholesterol efflux from [3H]-cholesterol labeled human THP1 cells preincubated for 24 hrs followed by apo A1 addition measured after 6 hrs by scintillation counting method; format: functional, cell-based
In short: (§1)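 Differentiated THP-1 macrophages loaded with [3H]-cholesterol for 24 h in the presence of compound, or pioglitazone 10 μM as positive control. Medium then replaced with serum-free RPMI containing compound, with or without acceptor (10 μg/mL apo A1 or 1% human plasma from fasted volunteers), for 6 h. Efflux % = extracellular/total cpm with acceptor minus without acceptor, ×100, by scintillation counting. Three independent experiments.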

THP-1 [3] = assay: Induction of 1% human plasma-mediated cholesterol efflux from [3H]-cholesterol labeled human THP1 cells at 10 uM preincubated for 24 hrs followed by 1% human plasma addition measured after 6 hrs by scintillation counting method; format: functional; in short: as §1
[4] = Upregulation of ABCA1 protein expression in human THP1 cells at 10 uM after 24 hrs by Western blot method; format: functional, cell-based; details: THP-1
In short: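 THP-1 macrophages treated for 24 h with 10 μM compound, 10 μM pioglitazone or DMSO, then lysed in NP40 buffer (150 mM NaCl, 50 mM HEPES pH 7.4, 1% NP40) with protease and phosphatase inhibitors. 20 μg protein separated by SDS-PAGE and immunoblotted for ABCA1 with β-actin, ECL detection. Densitometry from four independent experiments.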

[5] = Upregulation of ABCG1 protein expression in human THP1 cells at 10 uM after 24 hrs by Western blot method; format: functional, cell-based; details: THP-1
In short: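 PMA-differentiated THP-1 macrophages (200 nM PMA, 72 h) exposed to 10 μM agent or DMSO vehicle for 24 h. Lysis in NP40 buffer with protease inhibitors, then Bradford protein assay. 20 μg protein run on SDS-PAGE, blotted to PVDF and probed with anti-ABCG1, β-actin as reference. ECL band densitometry from four independent experiments.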

[6] = Upregulation of ABCA1 mRNA expression in human THP1 cells at 10 uM after 24 hrs by qPCR method relative to control; format: functional, cell-based; details: THP-1
In short: (§2)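 THP-1 macrophages treated for 24 h with 10 μM compound, 10 μM pioglitazone or DMSO. Total RNA extracted and converted to cDNA; ABCA1 or ABCG1 measured by SYBR Green qPCR and expressed relative to 18S. Mean ± SD of four independent experiments; one-way ANOVA with Bonferroni test against DMSO.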

[7] = Upregulation of ABCG1 mRNA expression in human THP1 cells at 10 uM after 24 hrs by qPCR method relative to control; format: functional, cell-based; details: THP-1; in short: as §2
THP-1 [8] = assay: Suppression of ABCA1 mRNA degradation in human THP1 cells at 10 uM in presence of de novo gene transcription inhibitor actinomycin D at 2 hrs by qPCR method; format: functional, cell-based
In short: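 Differentiated THP-1 macrophages treated with 10 μM compound or DMSO for 24 h, then given 5 μg/mL actinomycin D and lysed at set time points. Total RNA extracted and reverse-transcribed; ABCA1 mRNA measured by SYBR Green qPCR normalised to 18S. Four independent experiments.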

THP-1 [9] = assay: Effect on GOLGA5 protein expression in human THP1 cells at 10 uM after 24 hrs by proteome analysis relative to control; format: functional
In short: (§3)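 PMA-differentiated THP-1 macrophages given 10 μM compound or DMSO for 24 h, then lysed in TRIzol. Proteins reduced with DTT, alkylated with iodoacetamide, digested with trypsin (1:50 w/w) for 16 h at 30 °C. Biological replicates pooled, analysed by LC-MS/MS on an Orbitrap Velos Pro with a 4 h gradient, FDR ≤0.05. Only unique peptides used; log2 peptide ratios averaged per protein and tested by one-sample t test versus vehicle.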

THP-1 [10] = assay: Effect on EVI2B protein expression in human THP1 cells at 10 uM after 24 hrs by proteome analysis relative to control; format: functional; in short: as §3
THP-1 [11] = assay: Effect on MYL12A protein expression in human THP1 cells at 10 uM after 24 hrs by proteome analysis relative to control; format: functional; in short: as §3
THP-1 [12] = assay: Effect on SMO protein expression in human THP1 cells at 10 uM after 24 hrs by proteome analysis relative to control; format: functional; in short: as §3
THP-1 [13] = assay: Effect on MYL12B protein expression in human THP1 cells at 10 uM after 24 hrs by proteome analysis relative to control; format: functional; in short: as §3
THP-1 [14] = assay: Effect on MAN2A1 protein expression in human THP1 cells at 10 uM after 24 hrs by proteome analysis relative to control; format: functional; in short: as §3
THP-1 [15] = assay: Effect on OR1M1 protein expression in human THP1 cells at 10 uM after 24 hrs by proteome analysis relative to control; format: functional; in short: as §3
THP-1 [16] = assay: Effect on RAB4A protein expression in human THP1 cells at 10 uM after 24 hrs by proteome analysis relative to control; format: functional; in short: as §3
THP-1 [17] = assay: Effect on MCM9 protein expression in human THP1 cells at 10 uM after 24 hrs by proteome analysis relative to control; format: functional; in short: as §3
THP-1 [18] = assay: Effect on CD44 protein expression in human THP1 cells at 10 uM after 24 hrs by proteome analysis relative to control; format: functional; in short: as §3
THP-1 [19] = assay: Effect on SHMT1 protein expression in human THP1 cells at 10 uM after 24 hrs by proteome analysis relative to control; format: functional; in short: as §3
THP-1 [20] = assay: Effect on LAMP1 protein expression in human THP1 cells at 10 uM after 24 hrs by proteome analysis relative to control; format: functional; in short: as §3
THP-1 [21] = assay: Effect on PTPRC protein expression in human THP1 cells at 10 uM after 24 hrs by proteome analysis relative to control; format: functional; in short: as §3
THP-1 [22] = assay: Effect on NCSTN protein expression in human THP1 cells at 10 uM after 24 hrs by proteome analysis relative to control; format: functional; in short: as §3
THP-1 [23] = assay: Effect on CPA3 protein expression in human THP1 cells at 10 uM after 24 hrs by proteome analysis relative to control; format: functional; in short: as §3
THP-1 [24] = assay: Effect on MGA protein expression in human THP1 cells at 10 uM after 24 hrs by proteome analysis relative to control; format: functional; in short: as §3
THP-1 [25] = assay: Effect on PAIP2 protein expression in human THP1 cells at 10 uM after 24 hrs by proteome analysis relative to control; format: functional; in short: as §3

C/C=C(/C)C(=O)OC[C@H]1[C@@H](Cc2ccc(OC)c(OC)c2)CO[C@@H]1c1ccc(OC)c(OC)c1
Activity [1]: Non-Toxic | Activity (THP-1 [2]): Dose-dependent effect | Activity (THP-1 [3]): Active | Activity [4]: Active | Activity [5]: Active | fold change (FC) [6]: 2.4 | fold change (FC) [7]: 3.8 | Activity (THP-1 [8]): Active | fold change (FC) (THP-1 [9]): 2.3 | fold change (FC) (THP-1 [10]): 2.3 | fold change (FC) (THP-1 [11]): 2.2 | fold change (FC) (THP-1 [12]): 2.1 | fold change (FC) (THP-1 [13]): 2 | fold change (FC) (THP-1 [14]): 2 | fold change (FC) (THP-1 [15]): 2 | fold change (FC) (THP-1 [16]): 1.9 | fold change (FC) (THP-1 [17]): 1.9 | fold change (FC) (THP-1 [18]): 1.8 | fold change (FC) (THP-1 [19]): 1.8 | fold change (FC) (THP-1 [20]): 1.8 | fold change (FC) (THP-1 [21]): 1.7 | fold change (FC) (THP-1 [22]): 1.7 | fold change (FC) (THP-1 [23]): 1.7 | fold change (FC) (THP-1 [24]): 1.7 | fold change (FC) (THP-1 [25]): 1.7
